Hits are enriched below; roughly 3.1% of the tested compounds scored in any of these assays.
KCNQ1 inh: inhibitors of human KCNQ1 potassium channel. P51787. CHO-K1 KCNQ1, FluxOR thallium flux fluorescence; hits give high values. B-score at 10 µM. 310,000 compounds, 1.3% hits. AID 2642;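 active = compounds whose thallium flux B-score, printed positive for inhibition, exceeds three library SD while starting fluorescence stays within three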;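 note: channel opened by potassium depolarization with thallium stimulus after 20 min compound exposure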
Target sequence (P51787 whole entry, looked up): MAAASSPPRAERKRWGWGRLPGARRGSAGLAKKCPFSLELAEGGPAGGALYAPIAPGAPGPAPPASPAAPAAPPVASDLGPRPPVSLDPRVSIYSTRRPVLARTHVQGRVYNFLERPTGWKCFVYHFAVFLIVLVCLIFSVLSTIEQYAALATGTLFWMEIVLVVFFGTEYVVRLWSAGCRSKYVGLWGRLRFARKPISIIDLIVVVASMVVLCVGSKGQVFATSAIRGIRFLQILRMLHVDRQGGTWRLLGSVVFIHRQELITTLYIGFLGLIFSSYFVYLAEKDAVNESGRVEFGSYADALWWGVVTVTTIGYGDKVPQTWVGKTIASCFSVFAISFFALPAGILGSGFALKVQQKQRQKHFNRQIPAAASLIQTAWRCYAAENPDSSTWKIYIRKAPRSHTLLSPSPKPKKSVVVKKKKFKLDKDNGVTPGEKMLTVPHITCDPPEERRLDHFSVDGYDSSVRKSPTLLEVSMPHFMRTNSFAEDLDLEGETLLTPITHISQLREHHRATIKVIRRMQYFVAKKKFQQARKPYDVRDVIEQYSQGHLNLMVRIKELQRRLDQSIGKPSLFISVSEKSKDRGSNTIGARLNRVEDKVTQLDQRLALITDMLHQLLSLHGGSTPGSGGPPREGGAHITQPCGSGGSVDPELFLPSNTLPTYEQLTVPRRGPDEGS
KCNK3 block: human KCNK3 channel inhibition, primary screen. O14649. CHO-KCNK3 thallium flux, FluxOR fluorescence; hits give low values. B-score at 10 µM. 340,000 compounds, 0.84% hits. AID 602410;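 active = B-score under library mean minus 4 SD, starting fluorescence ratio at most library mean plus 5 SD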;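 note: more negative B-score means stronger inhibition of thallium flux through KCNK3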
hERG rescue: hERG (human) protection from proarrhythmic block; activation (rescue from dofetilide block), less the hit threshold, % at 10 µM; AID 1511; Q12809; 310,000 compounds, 0.51% hits; CHO-hERG, FluxOR thallium flux, dofetilide IC70 present;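 active = activation above the mean of controls blocked by dofetilide plus 5 SD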;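 note: thallium influx through hERG after potassium depolarization seen as dye fluorescence rise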
KCNK9 block: blocks the human KCNK9 two-pore domain potassium channel; 310,000 compounds, 1.2% hits; HEK293 KCNK9, FluxOR thallium flux fluorescence; hits give low values; AID 488922; B-score at 10 µM;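 active = ratio B-score over 3 SD below the library mean, with starting fluorescence within 5 SD of its mean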;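 note: negative B-score means less thallium flux so channel inhibition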
KCNQ1 pot: potentiates or activates the human KCNQ1 potassium channel; P51787; CHO-K1 KCNQ1, thallium flux FluxOR fluorescence; hits give high values; B-score at 10 µM; 310,000 compounds, 0.35% hits; AID 2648;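 active = fluorescence ratio B-score, a plate-corrected score, at least three library SD, with initial intensity B-score within 5 SD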
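Assay system: stable KCNQ1 CHO-K1 line; medium: assay buffer, equal DMSO in all wells; timing: 90 min dye loading and 20 min compound exposure, both at room temperature; technique: kinetic FluxOR thallium fluorescence, 10-s 1-Hz baseline, 110-s post-stimulus read; read-out basis: B score of baseline-normalized fluorescence ratio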
The depositor's hits bear a star; i = inactive; · = no result shown; ! = not active in a repeat.

SMILES	KCNQ1 inh	KCNK3 block	hERG rescue	KCNK9 block	KCNQ1 pot
COc1ccc(OC)c(-c2cc(C(=O)N/N=C/c3ccc(F)cc3)c3ccccc3n2)c1	i	i	-16	i	i
COc1ccccc1CNC(=O)/C(C#N)=C/c1ccc(OC)c(OC)c1OC	i	i	-9	i	i
Cc1ccc(Cl)cc1NC(=S)N(Cc1cccnc1)Cc1ccccc1Cl	6*	i	-3	i	i
COc1ccc(Cl)cc1NC(=O)NC(C)C	i	i	-10	i	i
O=C(Nn1cnc2ccccc2c1=O)c1ccccc1[N+](=O)[O-]	i	i	-11	i	i
CC(=O)C(=Nc1ccc(Cl)cc1Cl)NNc1cccc(Cl)c1	10*	i	-9	i	i
O=C(Nc1ccc([N+](=O)[O-])cn1)c1cc(-c2cccc(Br)c2)nc2ccccc12	i	i	-23	i	i
Clc1ccc(-c2csc(N3CCc4ccccc4C3)n2)cc1	i	i	-7	i	10*
OC(COc1ccccc1)CN1CCC(Cc2ccccc2)CC1 (stereo unspecified)	i	i	-6	i	i
CC(C(=O)OCC(=O)N1CCCCC1)N1C(=O)c2ccccc2C1=O (stereo unspecified)	·	i	·	·	·
COc1ccc(/C=N/NC(=O)c2ccc(C)cc2)cc1CN1CCN(c2ccc(F)cc2)CC1	i	i	-19	i	i
CC1CC(C)CN(CCCNC(=O)c2cc3c(s2)-c2ccccc2OC3)C1 (stereo unspecified)	6*	i	-13	i	i
CCc1ccc(NC(=S)N(Cc2cccnc2)Cc2ccco2)cc1	i	i	6.0*	i	i
O=C(/C=C/c1ccco1)N1CCN(C/C=C/c2ccccc2)CC1	i	i	-6	i	i
CCOc1ccc(CCNC(=O)COC(=O)COc2cc(C)cc(C)c2)cc1OCC	i	i	-16	i	i
CC(C)N(Cc1ccccc1)C(=O)COC(=O)c1cc[n+]([O-])cc1	·	i	·	·	·
Cc1ccc(S(=O)(=O)N(C)C)cc1NC(=S)NC(C)CCCC(C)C (stereo unspecified)	i	i	6.6*	i	i
O=C(Nc1ccccc1)/C(=C/c1ccccc1)c1ccccc1	i	i	-11	-7*	i
O=C(Nc1ccc2c(c1)OCCO2)C1CCN(C(=O)c2ccc(Br)cc2)CC1	i	i	-3	i	i
COC(=O)C1CCCN1C(=O)COc1ccc(Cl)cc1Br (stereo unspecified)	i	i	5.1*	i	8*
CCc1ccc(NC(=O)C(=S)NC2CCCCC2)cc1	i	i	-17	i	i
COC(=O)c1c(NC(=O)CSc2nnnn2-c2ccc3c(c2)OCO3)sc(C)c1C	i	i	3	-6.9*	i
CC(Oc1ccccc1)c1ccnn1S(=O)(=O)c1ccccc1 (stereo unspecified)	i	i	-5	i	i
CC(=O)c1cccc(NS(=O)(=O)c2ccc(-c3cnc(C4CC4)o3)cc2)c1	i	i	-14	i	i
O=C(NNC(=S)Nc1ccc(Br)cc1)c1ccc(N2CCOCC2)c([N+](=O)[O-])c1	9*	i	-13	i	i
SMILES	KCNQ1 inh	KCNK3 block	hERG rescue	KCNK9 block	KCNQ1 pot
COC(=O)c1ccc(CO/N=C/c2ccc(OC)cc2OC)cc1	i	i	-6	i	i
Clc1ccc(N2N=C(c3cccs3)CC2c2ccco2)cc1 (stereo unspecified)	8*	i	-10	i	i
CC1(C)CC(NC(=S)NC2CC2)CC(C)(C)N1	i	i	7.0*	i	i
Cc1ccc(C(=O)CC(=O)c2ccc(C(C)(C)C)cc2)cc1	i	i	-12	i	i
Cc1nc(SCC(=O)NCc2ccco2)nc(C)c1C	i	i	-17	i	i
O=C(NNC(=S)NCCc1ccccc1)c1ccc(Br)s1	8*	i	-3	i	i
CCOC(=O)c1cccc(C(=O)Nc2nc3ccc(OC)cc3s2)n1	i	i	1	i	9*
O=[N+]([O-])c1cccc(-c2cc3ccccc3[nH]2)c1	i	i	-16	i	i
O=C(CSc1nc2ccccc2nc1N1CCCCC1)N1CCN(c2ccccc2)CC1	6*	i	-15	i	i
Cc1ccc(NC(=O)CCNS(=O)(=O)c2ccc3c(c2)CCC(=O)N3)cc1C	i	i	-6	i	i
O=C(Nc1cc(Sc2nc3ccccc3s2)cc([N+](=O)[O-])c1)c1ccccc1	11*	i	-23	i	i
CCOC(=O)C1=C(C)Nc2nnnn2C1c1ccccc1Cl (stereo unspecified)	·	i	·	·	·
CCOc1ccc(C2C(C(=O)OC)=C(C)N=C3SCCC(=O)N32)cc1OCC (stereo unspecified)	i	-8.8*	-5	i	i
COc1ccc(CC(=O)Nc2cccc(-c3nnc(-c4ccco4)o3)c2)cc1	i	i	1	i	i
CC(C)n1cc(NC(=O)c2cc(-c3ccccc3)on2)cn1	i	i	-2	i	11*
Cc1ccc(S(=O)(=O)N2CCN(C(=O)c3ccc(Br)o3)CC2)c(C)c1	i	i	-12	i	11*
CN1/C(=C\C=N\NC(=O)c2ccccc2Br)C(C)(C)c2ccccc21	9*	i	-25	i	i
O=C(NC(=S)NC1CCCc2ccccc21)c1ccco1 (stereo unspecified)	i	i	8.7*	i	16*
CCCCCCCCCCCCCCCC[n+]1ccccc1	·	-11*!	·	·	·
CC1(C)OC(=O)N(c2ccccc2)C12C=Cc1cc(Br)ccc1O2 (stereo unspecified)	i	i	-7	-7.2*	i
Cc1cccc(Nc2nc(N)c([N+](=O)[O-])c(NCc3ccco3)n2)c1	6*	i	-5	i	i
O=C(CN1CCCN(S(=O)(=O)c2ccc(F)cc2)CC1)Nc1c(Cl)cccc1Cl	i	i	-6	i	i
CCC(CC)C(=O)Nc1cc(C(=O)OC)ccc1C(=O)OC	i	i	-4	i	i
COc1cc(CC(=O)OCC(=O)N2CC(C)CC(C)C2)cc(OC)c1OC (stereo unspecified)	i	i	-4	i	i
COc1ccc(CNC(=O)C2CCCN(S(=O)(=O)c3ccc4c(c3)CCCN4C(C)=O)C2)cc1 (stereo unspecified)	i	i	-6	i	i

Screening results: PubChem, Johns Hopkins Ion Channel Center
